Reference: ChEMBL document CHEMBL1914368, “Imidazo[1,5-a]quinoxalines as irreversible BTK inhibitors for the treatment of rheumatoid arthritis” (Bioorg Med Chem Lett, 2011)

Assays:
[1] = biological target: T1, Tyrosine-protein kinase Lyn (Homo sapiens, UniProt P07948); test: Inhibition of LYN-A expressed in Sf9 cells after 60 mins by TR-FRET Assay
[2] = Inhibition of anti-IgM-stimulated human B cell proliferation assessed as [3H]thymidine incorporation preincubated for 30 mins measured after 3 days; assay type: functional, cell-based
[3] = biological target: T2, Tyrosine-protein kinase BTK (Homo sapiens, UniProt Q06187); test: Inhibition of human full-length BTK expressed in Sf9 cells using FAM-Srctide peptide as substrate after 60 mins by TR-FRET Assay
[4] = Clearance in mouse at 2 mg/kg, iv; assay type: ADME, organism-based; set-up: dose 2 mg/kg, route intravenous; conditions: in vivo
[5] = Cmax in mouse at 10 mg/kg, po; assay type: ADME, organism-based; set-up: dose 10 mg/kg, route oral; conditions: in vivo
[6] = biological target: T2, Tyrosine-protein kinase BTK; test: Inhibition of human full-length BTK expressed in Sf9 cells using FAM-Srctide peptide as substrate preincubated for 60 mins measured after 60 mins by TR-FRET Assay
Outline: (§1)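 The compound was pre-incubated with the kinase before the enzymatic reaction was started. IC50 values are averages of two or more determinations.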

[7] = Half life in mouse at 10 mg/kg, po; assay type: ADME, organism-based; set-up: dose 10 mg/kg, route oral; conditions: in vivo
[8] = Volume of distribution at steady state in mouse at 2 mg/kg, iv; assay type: ADME, organism-based; set-up: dose 2 mg/kg, route intravenous; conditions: in vivo, read-out: Vdss
Outline: (§2)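 Mouse pharmacokinetics from single dosing at 2 mg/kg iv and 10 mg/kg po. The study derived AUC, T1/2, clearance, Vss, Tmax, Cmax and oral bioavailability (%F) from the paired iv and po arms.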

[9] = biological target: T3, Proto-oncogene tyrosine-protein kinase Src (Homo sapiens, UniProt P12931); test: Inhibition cSRC expressed in Sf9 cells after 60 mins by TR-FRET Assay
[10] = biological target: T3, Proto-oncogene tyrosine-protein kinase Src; test: Inhibition cSRC expressed in Sf9 cells preincubated for 60 mins measured after 60 mins by TR-FRET Assay
[11] = Oral bioavailability in mouse at 10 mg/kg; assay type: ADME, organism-based; conditions: in vivo; outline: as §2
[12] = Tmax in mouse at 10 mg/kg, po; assay type: ADME, organism-based; set-up: dose 10 mg/kg, route oral; conditions: in vivo; outline: as §2
[13] = Half life in mouse at 2 mg/kg, iv; assay type: ADME, organism-based; set-up: dose 2 mg/kg, route intravenous; conditions: in vivo
[14] = biological target: T4, Epidermal growth factor receptor (Homo sapiens, UniProt P00533); test: Inhibition of EGFR after 60 mins by TR-FRET Assay
[15] = biological target: Tyrosine-protein kinase Lck (Homo sapiens, UniProt P06239); test: Inhibition of C-terminal His6-tagged human full-length LCK expressed in Sf9 cells preincubated for 60 mins measured after 60 mins by TR-FRET Assay
[16] = biological target: T5, Aryl hydrocarbon receptor (Mus musculus, UniProt P30561); test: Agonist activity at Ah receptor in genetically engineered mouse cells expressing firefly luciferase gene by CALUX transactivational assay; assay type: functional
T5 sequence (P30561 whole entry): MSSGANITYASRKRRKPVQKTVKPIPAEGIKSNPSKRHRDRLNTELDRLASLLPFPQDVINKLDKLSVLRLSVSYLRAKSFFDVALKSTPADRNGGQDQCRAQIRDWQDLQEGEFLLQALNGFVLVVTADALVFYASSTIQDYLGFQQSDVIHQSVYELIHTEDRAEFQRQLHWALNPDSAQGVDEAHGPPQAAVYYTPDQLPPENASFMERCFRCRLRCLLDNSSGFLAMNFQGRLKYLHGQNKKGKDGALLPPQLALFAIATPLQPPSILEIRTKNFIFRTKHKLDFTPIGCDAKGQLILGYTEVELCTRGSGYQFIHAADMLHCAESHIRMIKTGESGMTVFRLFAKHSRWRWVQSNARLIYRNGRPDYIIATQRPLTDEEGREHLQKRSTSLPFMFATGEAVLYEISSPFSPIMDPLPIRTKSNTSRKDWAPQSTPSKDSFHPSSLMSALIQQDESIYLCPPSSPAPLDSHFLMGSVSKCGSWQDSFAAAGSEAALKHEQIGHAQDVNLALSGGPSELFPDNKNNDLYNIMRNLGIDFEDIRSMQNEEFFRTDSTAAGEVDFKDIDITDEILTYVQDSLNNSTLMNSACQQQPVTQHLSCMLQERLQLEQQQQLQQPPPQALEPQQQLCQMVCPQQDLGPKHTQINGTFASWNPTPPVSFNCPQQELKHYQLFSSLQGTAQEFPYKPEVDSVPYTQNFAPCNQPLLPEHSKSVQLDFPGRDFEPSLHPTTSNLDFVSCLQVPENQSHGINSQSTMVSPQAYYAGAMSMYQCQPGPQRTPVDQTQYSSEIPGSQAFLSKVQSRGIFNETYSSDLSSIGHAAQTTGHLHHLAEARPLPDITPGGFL

[17] = AUC (0 to infinity) in mouse at 10 mg/kg, po; assay type: ADME, organism-based; set-up: time infinity, dose 10 mg/kg, route oral; conditions: plasma
[18] = AUC (0 to infinity) in mouse at 2 mg/kg, iv; assay type: ADME, organism-based; set-up: time infinity, dose 2 mg/kg, route intravenous; conditions: plasma
[19] = biological target: T1, Tyrosine-protein kinase Lyn; test: Inhibition of LYN-A expressed in Sf9 cells preincubated for 60 mins measured after 60 mins by TR-FRET Assay; outline: as §1
[20] = biological target: T4, Epidermal growth factor receptor; test: Inhibition of EGFR preincubated for 60 mins measured after 60 mins by TR-FRET Assay
[21] = Homo sapiens, B-cell, read-out: IC50

T2 sequence (Q06187 whole entry): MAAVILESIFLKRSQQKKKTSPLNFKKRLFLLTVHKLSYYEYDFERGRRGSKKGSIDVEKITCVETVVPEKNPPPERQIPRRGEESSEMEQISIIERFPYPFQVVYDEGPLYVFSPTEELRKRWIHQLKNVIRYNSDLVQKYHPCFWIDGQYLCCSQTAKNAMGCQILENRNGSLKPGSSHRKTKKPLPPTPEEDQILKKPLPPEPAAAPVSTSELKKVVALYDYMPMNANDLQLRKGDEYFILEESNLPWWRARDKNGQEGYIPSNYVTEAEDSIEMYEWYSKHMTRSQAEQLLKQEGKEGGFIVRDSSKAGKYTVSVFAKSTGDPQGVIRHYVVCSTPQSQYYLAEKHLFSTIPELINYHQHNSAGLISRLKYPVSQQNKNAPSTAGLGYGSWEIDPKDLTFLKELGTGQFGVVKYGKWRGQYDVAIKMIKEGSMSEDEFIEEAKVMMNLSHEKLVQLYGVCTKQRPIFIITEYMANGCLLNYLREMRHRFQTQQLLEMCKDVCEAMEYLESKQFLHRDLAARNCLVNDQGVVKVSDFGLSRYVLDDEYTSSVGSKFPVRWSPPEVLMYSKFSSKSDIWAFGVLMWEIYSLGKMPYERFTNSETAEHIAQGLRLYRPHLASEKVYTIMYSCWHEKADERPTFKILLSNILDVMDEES
T1 sequence (P07948 whole entry): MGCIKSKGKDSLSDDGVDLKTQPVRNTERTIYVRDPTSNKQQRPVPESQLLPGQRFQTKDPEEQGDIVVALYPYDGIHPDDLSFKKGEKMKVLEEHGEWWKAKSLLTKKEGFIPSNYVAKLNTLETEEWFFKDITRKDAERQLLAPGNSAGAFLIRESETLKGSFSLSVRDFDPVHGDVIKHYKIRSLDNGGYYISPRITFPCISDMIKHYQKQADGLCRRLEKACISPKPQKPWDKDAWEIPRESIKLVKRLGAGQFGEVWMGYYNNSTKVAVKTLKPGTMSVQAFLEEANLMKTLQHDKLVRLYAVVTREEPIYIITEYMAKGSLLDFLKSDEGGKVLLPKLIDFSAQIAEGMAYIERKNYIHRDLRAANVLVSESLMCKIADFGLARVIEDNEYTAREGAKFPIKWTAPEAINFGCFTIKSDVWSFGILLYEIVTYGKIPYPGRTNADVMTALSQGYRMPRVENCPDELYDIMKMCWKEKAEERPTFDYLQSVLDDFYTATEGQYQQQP
T3 sequence (P12931 2-536 limits assumed): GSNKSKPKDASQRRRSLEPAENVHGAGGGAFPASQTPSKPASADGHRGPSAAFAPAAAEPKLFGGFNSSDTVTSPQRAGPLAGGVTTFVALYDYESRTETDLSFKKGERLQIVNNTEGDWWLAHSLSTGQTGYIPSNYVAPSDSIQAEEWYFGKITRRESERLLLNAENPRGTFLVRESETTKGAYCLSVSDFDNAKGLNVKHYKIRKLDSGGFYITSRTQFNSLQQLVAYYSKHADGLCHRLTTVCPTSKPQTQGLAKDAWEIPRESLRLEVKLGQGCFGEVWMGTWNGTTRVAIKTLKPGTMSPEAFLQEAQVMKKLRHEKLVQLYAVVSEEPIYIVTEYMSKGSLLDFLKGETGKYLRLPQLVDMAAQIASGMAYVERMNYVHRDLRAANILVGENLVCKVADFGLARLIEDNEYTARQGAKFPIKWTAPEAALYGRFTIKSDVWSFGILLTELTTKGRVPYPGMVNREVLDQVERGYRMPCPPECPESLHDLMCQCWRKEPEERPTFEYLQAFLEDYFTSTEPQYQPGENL
T4 sequence (P00533 whole entry): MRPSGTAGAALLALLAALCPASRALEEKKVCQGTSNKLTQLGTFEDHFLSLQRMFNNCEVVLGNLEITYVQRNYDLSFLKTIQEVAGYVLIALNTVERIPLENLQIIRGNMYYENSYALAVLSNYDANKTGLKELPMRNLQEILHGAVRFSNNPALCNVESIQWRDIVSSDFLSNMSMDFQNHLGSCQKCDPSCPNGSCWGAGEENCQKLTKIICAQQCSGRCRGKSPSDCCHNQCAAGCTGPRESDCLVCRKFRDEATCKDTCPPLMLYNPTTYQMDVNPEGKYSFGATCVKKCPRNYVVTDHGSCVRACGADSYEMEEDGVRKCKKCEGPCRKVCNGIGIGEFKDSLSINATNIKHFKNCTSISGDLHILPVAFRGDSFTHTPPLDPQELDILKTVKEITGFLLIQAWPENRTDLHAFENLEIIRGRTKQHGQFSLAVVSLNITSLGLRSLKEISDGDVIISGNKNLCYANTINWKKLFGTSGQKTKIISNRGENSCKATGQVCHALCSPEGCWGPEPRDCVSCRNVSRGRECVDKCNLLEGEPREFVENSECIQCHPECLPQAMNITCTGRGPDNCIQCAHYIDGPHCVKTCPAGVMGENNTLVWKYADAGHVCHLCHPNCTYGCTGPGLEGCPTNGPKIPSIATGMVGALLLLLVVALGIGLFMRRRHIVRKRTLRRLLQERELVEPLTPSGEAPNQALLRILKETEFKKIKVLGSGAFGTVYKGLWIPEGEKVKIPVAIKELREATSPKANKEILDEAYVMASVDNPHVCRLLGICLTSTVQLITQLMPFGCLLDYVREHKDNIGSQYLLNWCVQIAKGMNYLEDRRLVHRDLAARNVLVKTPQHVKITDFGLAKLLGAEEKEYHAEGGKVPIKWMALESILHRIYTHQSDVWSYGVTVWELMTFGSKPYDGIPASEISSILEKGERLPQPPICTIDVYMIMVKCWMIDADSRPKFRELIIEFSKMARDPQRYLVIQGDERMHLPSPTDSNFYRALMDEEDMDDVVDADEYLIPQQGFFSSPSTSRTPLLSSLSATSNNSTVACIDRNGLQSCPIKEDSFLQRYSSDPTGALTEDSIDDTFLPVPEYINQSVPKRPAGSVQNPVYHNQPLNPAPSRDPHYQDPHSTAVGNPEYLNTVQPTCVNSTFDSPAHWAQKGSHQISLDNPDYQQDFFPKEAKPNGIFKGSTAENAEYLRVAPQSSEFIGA
Chain of Tyrosine-protein kinase Lck (P06239 whole entry): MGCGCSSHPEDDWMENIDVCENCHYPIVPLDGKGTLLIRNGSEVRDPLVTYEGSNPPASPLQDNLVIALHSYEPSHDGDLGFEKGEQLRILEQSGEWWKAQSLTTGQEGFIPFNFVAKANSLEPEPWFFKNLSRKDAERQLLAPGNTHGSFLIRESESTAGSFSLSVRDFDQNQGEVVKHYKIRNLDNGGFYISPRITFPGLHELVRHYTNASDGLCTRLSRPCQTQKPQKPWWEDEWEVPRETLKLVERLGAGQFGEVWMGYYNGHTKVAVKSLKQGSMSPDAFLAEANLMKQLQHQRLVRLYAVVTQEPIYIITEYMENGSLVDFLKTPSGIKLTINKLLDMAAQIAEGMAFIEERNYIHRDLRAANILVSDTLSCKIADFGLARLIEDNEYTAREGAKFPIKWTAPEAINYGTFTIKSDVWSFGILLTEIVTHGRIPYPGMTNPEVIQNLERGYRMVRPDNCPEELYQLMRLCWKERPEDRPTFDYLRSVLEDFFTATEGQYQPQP

SMILES	IC50 [1]	IC50 [2, 21]	IC50 [3]	other results
Cc1ccccc1Nc1nc2cc(Cl)c(N(C)C(=O)/C=C/CN(C)C)cc2n2cncc12	1300 nM	2.17 nM	4.83 nM	–
Cc1c(F)cccc1Nc1nc2ccc(N(C)C(=O)/C=C/CN(C)C)cc2n2cncc12	327 nM	3.17 nM	1.89 nM	–
Cc1cccc(Cl)c1Nc1nc2ccc(N(C)C(=O)/C=C/CN(C)C)cc2n2cncc12	44.4 nM	–	10.3 nM	IC50 ([2]; b cell): Not Active
COc1cc2nc(Nc3ccccc3C)c3cncn3c2cc1NC(=O)C#CCN1CCOCC1	46.6 nM	–	0.847 nM	–
Cc1cccc(O)c1Nc1nc2ccc(N(C)C(=O)/C=C/CN(C)C)cc2n2cncc12	167 nM	44.9 nM	10.4 nM	–
Cc1ccc(F)cc1Nc1nc2cc(F)c(N(C)C(=O)/C=C/CN(C)C)cc2n2cncc12	3080 nM	23.5 nM	6.76 nM	–
Cc1ccccc1Nc1nc2ccc(N(C)C(=O)/C=C/CN(C)C)cc2n2cncc12	623 nM	3.17 nM	3.99 nM	–
Cc1ccc(O)cc1Nc1nc2ccc(N(C)C(=O)/C=C/CN(C)C)cc2n2cncc12	10.9 nM	2.56 nM	1.55 nM	–
Cc1cc(F)ccc1Nc1nc2ccc(N(C)C(=O)/C=C/CN(C)C)cc2n2cncc12	716 nM	2 nM	2.96 nM	–
Cc1ccc(F)cc1Nc1nc2cc(Cl)c(N(C)C(=O)/C=C/CN(C)C)cc2n2cncc12	3390 nM	5.84 nM	3.98 nM	clearance [4]: 26.6 mL/min/kg; Cmax [5]: 454 ng/mL; IC50 [6]: 2.6 nM; half-life [7]: 162 min; Vd [8]: 4.51 L/kg; IC50 [9]: 1620 nM; IC50 [10]: 410 nM; bioavailability [11]: 58%; Tmax [12]: 3 h; half-life [13]: 132 min; IC50 [14]: 68 nM; IC50 [15]: 2790 nM; EC50 [16]: > 10 µM; AUC(0-inf) [17]: 3620 ng·h/mL; AUC(0-inf) [18]: 1120 ng·h/mL; IC50 [19]: 3.02 µM; IC50 [20]: 3.35 nM
Cc1cc(Cl)ccc1Nc1nc2ccc(N(C)C(=O)/C=C/CN(C)C)cc2n2cncc12	378 nM	4.12 nM	7.56 nM	–
Cc1ccc(NC(=O)c2cccc(C(F)(F)F)c2)cc1Nc1nc2ccc(N(C)C(=O)/C=C/CN(C)C)cc2n2cncc12	1.55 nM	–	16.8 nM	IC50 ([2]; b cell): Not Active
Cc1cc(F)ccc1Oc1nc2ccc(N(C)C(=O)/C=C/CN(C)C)cc2n2cncc12	3730 nM	228 nM	6.58 nM	EC50 [16]: > 10 µM
CCN(C(=O)/C=C/CN(C)C)c1cc2c(cc1OC)nc(Nc1ccccc1C)c1cncn12	533 nM	16.1 nM	19.1 nM	–
COc1cc2nc(Nc3ccccc3C)c3cncn3c2cc1N(CC1CC1)C(=O)/C=C/CN(C)C	1980 nM	43.1 nM	45.3 nM	–
CNc1ccc2nc(Oc3ccc(F)cc3C)c3cncn3c2c1	560 nM	–	1220 nM	–
Cc1c(Cl)cccc1Nc1nc2ccc(N(C)C(=O)/C=C/CN(C)C)cc2n2cncc12	2320 nM	–	60.6 nM	IC50 ([2]; b cell): Not Active
Clc1cc2c(cc1Cl)Oc1cc(Cl)c(Cl)cc1O2 [2,3,7,8-TETRACHLORODIBENZO-P-DIOXIN]	–	–	–	EC50 [16]: 3e-05 µM
CNc1cc2c(cc1F)nc(Nc1ccccc1C)c1cncn12	19 nM	–	40 nM	–

SMILES	IC50 [1]	IC50 [2, 21]	IC50 [3]	other results
Cc1c(O)cccc1Nc1nc2ccc(N(C)C(=O)/C=C/CN(C)C)cc2n2cncc12	490 nM	–	76.5 nM	IC50 ([2]; b cell): Not Active
Cc1ccc(F)cc1Oc1nc2cc(F)c(N(C)C(=O)/C=C/CN(C)C)cc2n2cncc12	7400 nM	144 nM	13 nM	–
COc1cc2nc(Nc3ccccc3C)c3cncn3c2cc1NC(=O)/C=C/CN(C)C	10.9 nM	–	0.884 nM	IC50 ([2]; b cell): Not Active
Cc1ccc(F)cc1Nc1nc2ccc(N(C)C(=O)/C=C/CN(C)C)cc2n2cncc12	1420 nM	4.88 nM	3.33 nM	EC50 [16]: > 10 µM
COc1cc2nc(Nc3ccccc3C)c3cncn3c2cc1NC(=O)C#CCN1CCCCC1	21.3 nM	–	0.847 nM	–
Cc1cc(F)ccc1Nc1nc2cc(F)c(N(C)C(=O)/C=C/CN(C)C)cc2n2cncc12	3450 nM	8.08 nM	5.35 nM	–
CN(C)C/C=C/C(=O)N(C)c1cc2c(cc1Cl)nc(Nc1ccccc1Cl)c1cncn12	2000 nM	4.4 nM	5.03 nM	–
Cc1cc(F)ccc1Nc1nc2cc(Cl)c(N(C)C(=O)/C=C/CN(C)C)cc2n2cncc12	1590 nM	2.41 nM	9.53 nM	–
C=C(CN1CCOCC1)C(=O)Nc1cc2c(cc1OC)nc(Nc1ccccc1C)c1cncn12	297 nM	–	2.52 nM	–
Cc1cc(O)ccc1Nc1nc2ccc(N(C)C(=O)/C=C/CN(C)C)cc2n2cncc12	350 nM	1.02 nM	12.2 nM	–
Cc1cc(F)ccc1Oc1nc2cc(F)c(N(C)C(=O)/C=C/CN(C)C)cc2n2cncc12	10400 nM	32.3 nM	9.53 nM	–
CN(C)C/C=C/C(=O)N(C)c1cc2c(cc1F)nc(Nc1ccccc1Cl)c1cncn12	2130 nM	6.75 nM	1.82 nM	–
Cc1ccc(Cl)cc1Nc1nc2ccc(N(C)C(=O)/C=C/CN(C)C)cc2n2cncc12	1670 nM	53.7 nM	13.2 nM	–
CNc1cc2c(cc1F)nc(Oc1ccccc1C)c1cncn12	130 nM	–	670 nM	–
Cc1ccccc1Sc1nc2ccc(N(C)C(=O)/C=C/CN(C)C)cc2n2cncc12	19600 nM	651 nM	283 nM	–
CNc1ccc2nc(Nc3cc(F)ccc3C)c3cncn3c2c1	40 nM	–	72 nM	–
CN(C)C/C=C/C(=O)N(C)c1ccc2nc(Cl)c3cncn3c2c1	> 50000 nM	–	4290 nM	IC50 ([2]; b cell): Not Active
Cc1ccccc1Oc1nc2cc(F)c(N(C)C(=O)/C=C/CN(C)C)cc2n2cncc12	6020 nM	17.4 nM	5.51 nM	–
